Assay outcomes deposited in PubChem by The Scripps Research Institute Molecular Screening Center.
PRMT1 inh: inhibitors of human PRMT1; recombinant PRMT1, activity-based probe fluorescence polarization; 1.3% of 370,000 active; Q99873; inhibition, % at 2.79 µM;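 active means inhibition above about 21% made by adding two undisclosed values, limit read from the data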
SIAE primary: blocks human sialic acid acetylesterase. Q9HAT2. SIAE FP-Rh probe binding, fluorescence polarization. inhibition, % at 9.66 µM. 0.69% of 370,000 active. AID 1053197;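 active means inhibition above a cutoff: mean of compounds within the control limits plus 3 SD of those, cut at about 17% in these data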;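 further: 0% = plate median of compound wells and 100% = probe without SIAE protein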
Target sequence (Q9HAT2 whole entry, looked up): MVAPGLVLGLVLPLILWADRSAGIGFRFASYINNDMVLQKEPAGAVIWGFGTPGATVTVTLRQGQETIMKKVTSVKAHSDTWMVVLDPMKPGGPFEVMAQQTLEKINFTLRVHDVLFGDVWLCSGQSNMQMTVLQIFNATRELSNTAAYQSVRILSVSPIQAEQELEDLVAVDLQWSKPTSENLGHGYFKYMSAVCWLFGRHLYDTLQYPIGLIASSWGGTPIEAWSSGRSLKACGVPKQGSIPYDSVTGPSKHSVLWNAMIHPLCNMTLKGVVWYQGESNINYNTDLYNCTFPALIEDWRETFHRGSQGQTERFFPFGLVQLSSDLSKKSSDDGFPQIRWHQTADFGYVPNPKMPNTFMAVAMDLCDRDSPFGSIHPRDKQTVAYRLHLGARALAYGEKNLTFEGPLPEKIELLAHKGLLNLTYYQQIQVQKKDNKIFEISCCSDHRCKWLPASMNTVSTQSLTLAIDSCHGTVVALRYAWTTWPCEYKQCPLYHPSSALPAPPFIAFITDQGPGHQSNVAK
GSTO1 inh: blocks human GSTO1 in RBBP9 counter-screen. inhibition, % at 5.96 µM. recombinant GSTO1, activity-based probe fluorescence polarization. P78417. 1.1% of 300,000 active;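 active means inhibition above the campaign mean inhibition plus 3 SD, cut at about 35% in these data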;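 further: 0% = GSTO1-1 with DMSO and 100% = wells lacking GSTO1-1 enzyme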
PAD4 FP inh: inhibitors of human PAD4. recombinant PAD4, RCA probe fluorescence polarization. inhibition, % at 6.36 µM. 0.41% of 330,000 active. AID 485272;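 active means percent inhibition above a cutoff equal to the mean of all tested compounds plus 3 SD, cut at about 15% in these data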;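 further: 0% = PAD4 with RCA probe and DMSO and 100% = probe without PAD4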
RBBP9 inh: human RBBP9 hydrolase inhibition; recombinant RBBP9, FP-Rh probe fluorescence polarization; inhibition, % at 7.94 µM; 0.2% of 220,000 active; O75884;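 active means inhibition above the campaign mean of all tested compounds plus 3 SD, cut at about 14% in these data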;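 further: plate controls were DMSO wells with RBBP9 for no effect and wells lacking RBBP9 protein for full effect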
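Measured by: FP readout at 525/598 nm; material: recombinant human RBBP9; also added: Serine-hydrolase probe FP-Rh, 375 nM pre-mixing; medium: Tris buffer pH 8.0, NaCl, Pluronic; replication: one well per compound; doses: one concentration, 7.94 µM nominal, 0.794% DMSO; timing: preincubation 30 min plus labeling 45 min at 25 °C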
GSTO1 inh conf: confirmation of human GSTO1 inhibitors | shares compounds with GSTO1 inh | recombinant GSTO1, probe fluorescence polarization | inhibition, % at 5.96 µM | 54% of 2,400 active;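 active means inhibition above the primary screen's cutoff, its mean inhibition plus 3 SD, cut at about 35% in these data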;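 further: loss of polarization as inhibitors block binding of rhodamine sulfonate ester activity probe; 0% = GSTO1 with DMSO and 100% = wells lacking GSTO1 enzyme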
GSTO1 recomb ABPP: blocks recombinant human glutathione S-transferase omega 1; inhibition, % at 1 µM; 30% of 130 active; recombinant GSTO1, gel ABPP SE-Rh probe fluorescence; AID 463110; shares compounds with GSTO1 inh;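 active means inhibition of the enzyme GSTO1 above about 75%, limit read from the data; inactive means inhibition below that limit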
Active calls of the source: *; / = no result shown. Sampled rows, rich in hits. Any-hit rate of the full collection: about 2.7%.

SMILES	PRMT1 inh	SIAE primary	GSTO1 inh	PAD4 FP inh	RBBP9 inh	GSTO1 inh conf	others
O=C(CSc1ccccc1)NC1CCCCCCC1	0	2	-1	3	/	/
COc1ccc(N/C(C)=C/C(=O)c2ccccc2)cc1	-5	4	3	-5	-1	/
Cn1c(NC(=O)c2ccc(Cl)cc2)c(-c2ccccn2)c(=O)c2ccccc21	-1	8	44*	5	8	5
Oc1[nH]c2c(Cl)cc(Cl)cc2c1N=NC(=S)NCC1CCCO1 (centres undefined)	-3	6	51*	-3	-10	7
Cc1ccc(-c2nc(Nc3cccc(O)c3)c3ccccc3n2)cc1	2	-30	-20	-1	/	/
CC(=O)c1sc(NC(=O)CCNC(=O)c2ccco2)nc1-c1ccccc1	3	0	-4	1	/	/
O=[N+]([O-])c1cncc([N+](=O)[O-])c1Nc1cccc(O)c1	5	-8	70*	6	/	13
Cc1nc(/C(N)=N/OC(=O)Cc2ccccc2)no1	-1	4	-1	4	-8	/
O=Cc1ccc(Sc2ncccn2)o1	1	-4	/	/	-3	/
CN(CC(=O)Nc1ccc(Cl)c(C(F)(F)F)c1)C(=O)C1CC(=O)N(CCc2ccccc2)C1 (centres undefined)	1	6	/	/	/	/
COC/C=C/C1=CC2=CC(=O)C(C)(OC(=O)c3cnc4ccccc4n3)C(=O)C2=CN1C(CO)CO (centres undefined)	7	3	16	-9	/	/
COC(=O)/C(=C/c1ccc2c(c1)c1ccccc1n2C)NC(=O)c1ccccc1	-2	-12	-5	-2	-7	/
COc1ccccc1N(O)C1CC(=O)N(c2ccc(F)cc2)C1=O (centres undefined)	31*	5	57*	-20	-1	3
COc1cccc2c1C(=O)c1ccc3ccccc3c1C2=O	/	/	10	-3	-3	/
COC(=O)c1ccccc1NCc1cc(=O)oc2cc(O)c(O)cc12	6	5	43*	9	/	10
N#CC(C#N)=Cc1cc2ccccc2nc1N1CCOCC1	-1	0	1	3	-8	/
CC1CCc2c(C(=O)NCc3cccnc3)csc2C1 (centres undefined)	5	-7	5	3	-8	/
Oc1ccc(/C=N/Nc2cccc3cccnc23)c(O)c1	9	7	38*	-1	8	6
Clc1ccc(CN2CCN(/N=C/c3ccco3)CC2)cc1	-1	5	3	-2	-3	/
Cc1ccccc1Nc1c(-c2ccccn2)nc2ccccn12	-3	10	4	-1	-2	/
C/C(=N\OC(=O)c1ccc(C)cc1)c1sc(C)nc1C	-1	-3	3	2	4	/
Cc1c(C=O)c(Cl)n(C)c(=O)c1C#N	7	3	53*	27*	2	84*
COc1ccc(N(CC2CO2)S(=O)(=O)c2ccc(C)cc2)cc1 (centres undefined)	-3	1	81*	1	/	85*	GSTO1 recomb ABPP=26
O=c1ccc2cc(S(=O)(=O)N3CCOCC3)ccc2o1	-1	-4	42*	3	1	1
Cc1nnc(NC(=O)CSc2nc(C(C)C)nc3sc(C)c(C)c23)s1	0	-4	/	/	2	/
SMILES	PRMT1 inh	SIAE primary	GSTO1 inh	PAD4 FP inh	RBBP9 inh	GSTO1 inh conf	others
CN(C)c1ccc(N2C(=O)CC(c3ccccc3)CC2=O)cc1	3	0	-7	2	-6	/
Cc1ccc(NC(=S)NCc2cccn2C)cc1	0	10	-4	-5	-9	/
CCOc1ccc(-n2cc(C(=O)Nc3cccc(OC)c3)c3cc(OC)c(OC)cc3c2=O)cc1	0	-10	-6	9	-17	/
C=CCOc1c(Br)cc(CNc2nccs2)cc1OC	2	-6	-5	-4	-7	/
O=C(C1c2ccccc2Oc2ccccc21)N1CCN(c2ccc(Cl)cc2)CC1	-1	-8	-3	-8	4	/
O=C1CC(CC(=O)N/N=C/c2ccccc2[N+](=O)[O-])=NN1	7	-3	52*	14	-2	12
CN(Cc1ccc(Cl)s1)C(=O)CCl	-3	-2	92*	3	8	104*	GSTO1 recomb ABPP=70
C=CCOc1ccccc1CN(C(=O)CCl)c1ccc2c(c1)OCO2	2	0	95*	-1	/	86*	GSTO1 recomb ABPP=75*
O=C(Cn1cccc1)N1CCN(c2ccc(F)cc2)CC1	3	11	-4	1	-7	/
COc1ccccc1N1CCN(S(=O)(=O)c2cccc3nsnc23)CC1	0	-9	9	-5	-13	/
CCOC(=O)c1cnc(-n2[nH]c(C)cc2=O)[nH]c1=O	-6	1	42*	-2	3	4
O=C(Cn1cc([N+](=O)[O-])ccc1=O)Nc1ccc2c(c1)OCO2	-2	7	/	0	/	/
COc1ccc(N2CCN(C(c3cccs3)C(C)NS(=O)(=O)c3ccccc3)CC2)cc1 (centres undefined)	4	3	-5	-2	-1	/
Cc1nn(Cc2ccccc2)c2c1C(c1ccco1)C(C#N)=C(N)O2 (centres undefined)	2	5	10	0	-3	/
O=C1CSc2ccc(S(=O)(=O)CCC(=O)NC3CCCCC3)cc2N1	5	2	53*	-8	/	4
Cc1nn(-c2ccccc2)c(Cl)c1CN(C(=O)CCl)c1ccc(Cl)cc1	-1	2	82*	14	-10	93*	GSTO1 recomb ABPP=88*
Cc1cc2c(cc1C)-c1nnnn1C(N1CCC(Cc3ccccc3)CC1)C(=O)N2 (centres undefined)	2	-24	/	/	/	/
O=C(CCl)Nc1c2c(nn1-c1ccccc1)CSC2	18	3	98*	1	/	98*
CC(C)=C1C(=O)NN(c2ccc(C)c(Cl)c2)C1=O	16	12	44*	2	0	18
Cc1cc[n+](C2=C([O-])c3ccccc3C(=O)/C2=N\S(=O)(=O)c2cccs2)cc1C	0	10	90*	6	-4	90*
O=C(Nc1nc(-c2ccccn2)cs1)c1cc2ccccc2o1	-5	-2	48*	-6	-2	39*
CCCCOc1ccc(-c2ncc(C(=O)O)c(C)n2)cc1	-1	-1	43*	-1	-8	5
O=C(Cc1nnc(NC(=O)c2ccccc2)s1)N/N=C\c1ccc(O)c(O)c1	5	6	39*	-2	/	30
O=[N+]([O-])c1ccc(N(CC2CO2)S(=O)(=O)c2ccccc2)cc1 (centres undefined)	5	2	85*	3	/	92*	GSTO1 recomb ABPP=53
O=C(N=Nc1c(O)[nH]c2ccc([N+](=O)[O-])cc12)c1ccccc1[N+](=O)[O-]	0	-2	43*	-17	-10	46*
